One block for each compound: values may come before it.
Tests used:
[1] = molecular target: T1, 5-hydroxytryptamine receptor 1A (Rattus norvegicus, UniProt P19327); test: Compound was evaluated for its binding affinity against 5-hydroxytryptamine 1A receptor from rat cerebral cortex; assay type: tissue-based
T1 sequence (P19327 whole entry): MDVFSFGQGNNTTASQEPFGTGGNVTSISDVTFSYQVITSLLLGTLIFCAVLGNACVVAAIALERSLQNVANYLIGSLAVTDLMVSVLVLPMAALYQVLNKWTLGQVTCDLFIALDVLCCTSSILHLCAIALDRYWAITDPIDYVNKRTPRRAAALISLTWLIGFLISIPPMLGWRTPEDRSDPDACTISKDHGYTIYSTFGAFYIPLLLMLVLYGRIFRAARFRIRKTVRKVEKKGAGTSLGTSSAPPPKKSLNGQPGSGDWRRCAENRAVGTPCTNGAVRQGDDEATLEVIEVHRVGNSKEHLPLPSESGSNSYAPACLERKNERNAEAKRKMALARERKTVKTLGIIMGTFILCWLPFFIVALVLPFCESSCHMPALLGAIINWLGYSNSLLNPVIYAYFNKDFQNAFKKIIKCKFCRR

[2] = molecular target: T2, Adrenergic receptor alpha-1 (Rattus norvegicus, UniProt P15823+P23944+P43140); test: Binding affinity against Alpha-1 adrenergic receptor from rat cerebral cortex; assay type: tissue-based
T2 sequence (P15823 whole entry): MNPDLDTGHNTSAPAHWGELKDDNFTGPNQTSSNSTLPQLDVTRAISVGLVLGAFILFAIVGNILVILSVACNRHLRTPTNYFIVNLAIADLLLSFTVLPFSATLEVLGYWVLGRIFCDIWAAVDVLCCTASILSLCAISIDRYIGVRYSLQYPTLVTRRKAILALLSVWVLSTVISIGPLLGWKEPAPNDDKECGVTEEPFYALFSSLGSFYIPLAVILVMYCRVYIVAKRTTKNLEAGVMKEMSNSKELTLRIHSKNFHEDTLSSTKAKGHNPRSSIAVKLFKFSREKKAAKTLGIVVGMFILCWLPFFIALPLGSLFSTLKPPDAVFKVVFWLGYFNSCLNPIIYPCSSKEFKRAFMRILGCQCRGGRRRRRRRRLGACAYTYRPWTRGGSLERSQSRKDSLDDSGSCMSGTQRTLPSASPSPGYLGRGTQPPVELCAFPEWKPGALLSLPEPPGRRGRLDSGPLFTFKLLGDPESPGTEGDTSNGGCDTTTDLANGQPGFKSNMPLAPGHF
T2 sequence (P23944 whole entry): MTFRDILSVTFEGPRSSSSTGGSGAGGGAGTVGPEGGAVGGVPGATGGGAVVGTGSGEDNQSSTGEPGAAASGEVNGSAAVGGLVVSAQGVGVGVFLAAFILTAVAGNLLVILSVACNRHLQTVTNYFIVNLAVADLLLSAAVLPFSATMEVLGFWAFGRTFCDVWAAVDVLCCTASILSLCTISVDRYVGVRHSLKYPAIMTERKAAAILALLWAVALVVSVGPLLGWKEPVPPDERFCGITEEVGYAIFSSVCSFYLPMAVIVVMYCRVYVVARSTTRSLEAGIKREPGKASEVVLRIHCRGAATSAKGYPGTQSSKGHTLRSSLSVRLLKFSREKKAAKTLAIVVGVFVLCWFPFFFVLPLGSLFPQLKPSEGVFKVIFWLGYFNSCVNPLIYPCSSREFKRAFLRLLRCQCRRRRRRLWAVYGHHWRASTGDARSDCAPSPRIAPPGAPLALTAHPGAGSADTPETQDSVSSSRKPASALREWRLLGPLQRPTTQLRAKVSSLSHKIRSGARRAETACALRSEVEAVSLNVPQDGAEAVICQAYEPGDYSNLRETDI
T2 sequence (P43140 whole entry): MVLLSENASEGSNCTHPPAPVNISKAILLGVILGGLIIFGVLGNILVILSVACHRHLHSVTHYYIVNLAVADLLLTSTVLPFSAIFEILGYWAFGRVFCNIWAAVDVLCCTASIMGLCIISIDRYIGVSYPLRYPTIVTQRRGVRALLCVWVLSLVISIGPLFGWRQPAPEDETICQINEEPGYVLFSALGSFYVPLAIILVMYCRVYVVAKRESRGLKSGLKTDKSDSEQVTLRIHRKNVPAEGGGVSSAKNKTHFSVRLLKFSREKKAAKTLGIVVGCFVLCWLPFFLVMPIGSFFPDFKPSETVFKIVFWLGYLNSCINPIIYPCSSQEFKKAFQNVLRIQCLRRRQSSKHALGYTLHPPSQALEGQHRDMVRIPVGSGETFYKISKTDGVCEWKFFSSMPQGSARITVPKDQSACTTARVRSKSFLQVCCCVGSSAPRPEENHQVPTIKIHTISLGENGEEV

Rattus norvegicus [3] = test: compound was tested for antipsychotic activity by conditioned avoidance response(CAR) assay in rats with a pretreatment period of 30 min upon intra peritoneal administration at a concentration of 1 mg/kg.; assay type: functional
Outline: (§1)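 Trained rats (N = 4) were run in 1-h sessions on two consecutive days, with the experimenter blind to drug and dose. Fed rats had food and water until placed in the test chambers. Fasted rats had no food overnight before the experiment.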

Rattus norvegicus [4] = test: compound was tested for antipsychotic activity by conditioned avoidance response(CAR) assay in rats with a pretreatment period of 30 min upon intra peritoneal administration at a concentration of 5 mg/kg.; assay type: functional
Outline: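 Rat conditioned avoidance test modified from Martin et al. Trained rats (N = 4) were run in 1-h sessions on two consecutive days. Fed animals had food and water until placed in the test chambers. Dosing was ip with 30 min pretreatment, and activity was expressed as percent inhibition at the stated dose.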

Rattus norvegicus [5] = test: compound was tested for antipsychotic activity by conditioned avoidance response(CAR) assay in rats with a pretreatment period of 30 min upon peroral administration at a concentration of 20 mg/kg.; assay type: functional; conditions: route oral; outline: as §1
Rattus norvegicus [6] = test: Percent catalepsy in male Spargue-Dawley rat at pretreatment time 60 mins and when administered ip at dose 50 mg/kg; assay type: functional; conditions: route intraperitoneal
Outline: (§2)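 Catalepsy in rats, groups of five per drug treatment, scored blind to drug and dose. Each session included a saline or vehicle negative control and a haloperidol 2 mg/kg positive control. Deaths during the experiment were recorded in the catalepsy column as number dead out of five.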

Rattus norvegicus [7] = test: compound was tested for antipsychotic activity by conditioned avoidance response(CAR) assay in rats with a pretreatment period of 30 min upon intra peritoneal administration at a concentration of 5 mg/kg; assay type: functional; outline: as §1
Rattus norvegicus [8] = test: compound was tested for antipsychotic activity by conditioned avoidance response(CAR) assay in rats with a pretreatment period of 30 min upon intra peritoneal administration at a concentration of 13.4 mg/kg.; assay type: functional; outline: as §1
Rattus norvegicus [9] = test: compound was tested for antipsychotic activity by conditioned avoidance response(CAR) assay in rats with a pretreatment period of 30 min upon intra peritoneal administration at a concentration of 7.5 mg/kg.; assay type: functional; outline: as §1
Rattus norvegicus [10] = test: Percent catalepsy in male Spargue-Dawley rat at pretreatment time 240 mins and when administered ip at dose 50 mg/kg (4/5L denotes that four rats out of five died during the course of experiment); assay type: functional; conditions: route intraperitoneal
Outline: (§3)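 Catalepsy scored in groups of five rats per drug treatment, with the experimenter blind to drug and dose, in a quiet room. Each session included two control groups: saline (or vehicle) as negative control and haloperidol 2 mg/kg as positive control. Deaths during the experiment were recorded as lethality (e.g., 3/5L) in place of percent catalepsy.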

Rattus norvegicus [11] = test: Percent catalepsy in male Spargue-Dawley rat at pretreatment time 60 mins and when administered ip at dose 50 mg/kg (3/5L denotes that three rats out of five died during the course of experiment); assay type: functional; conditions: route intraperitoneal; outline: as §3
Rattus norvegicus [12] = test: compound was tested for antipsychotic activity by conditioned avoidance response(CAR) assay in rats with a pretreatment period of 30 min upon intra peritoneal administration.; assay type: functional; outline: as §1
Rattus norvegicus [13] = test: Percent catalepsy in male Spargue-Dawley rat at pretreatment time 60 mins and administered ip at dose 50 mg/kg; assay type: functional; conditions: route intraperitoneal; outline: as §2
[14] = molecular target: T1, 5-hydroxytryptamine receptor 1A; test: Compound was evaluated for its binding affinity with 5-hydroxytryptamine 1A receptor using membranes prepared from rat cerebral cortex; assay type: tissue-based
Outline: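 Membranes from male Wistar rat cerebral cortex: homogenized in HEPES-buffered 0.3 M sucrose, P2 pellet incubated 30 min at 25 °C, resuspended in 3 mM phosphate buffer pH 7.5. Labeled with 3 nM [3H]-8-OH-DPAT for 20 min at 25 °C. Nonspecific binding defined with 1 μM serotonin.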

[15] = molecular target: T2, Adrenergic receptor alpha-1; test: Compound was evaluated for its binding affinity with Alpha-1 adrenergic receptor using membranes prepared from rat cerebral cortex; assay type: tissue-based
Rattus norvegicus [16] = test: compound was tested for antipsychotic activity by conditioned avoidance response(CAR) assay in rats with a pretreatment period of 30 min upon intra peritoneal administration at a concentration of 15 mg/kg; assay type: functional; outline: as §1
Rattus norvegicus [17] = test: compound was tested for antipsychotic activity by conditioned avoidance response(CAR) assay in rats with a pretreatment period of 30 min upon intra peritoneal administration at a concentration of 15 mg/kg.; assay type: functional
Rattus norvegicus [18] = test: compound was tested for antipsychotic activity by conditioned avoidance response(CAR) assay in rats with a pretreatment period of 60 min upon peroral administration at a concentration of 10 mg/kg.; assay type: functional; conditions: route oral; outline: as §1

Ki [2]: 6.7 nM
SMILES: CC(C)Oc1ccccc1N1CCN(Cc2cccc(S(=O)(=O)N3CCCCC3)c2)CC1
inhibition in vivo at 5 mg/kg (Rattus norvegicus [7]): -6.7%

Ki [1]: 0.71 nM
Ki [2]: 8.2 nM
SMILES: CCOc1ccccc1N1CCN(Cc2cccc(C(=O)N3CCCCCC3)c2)CC1
ED50 (Rattus norvegicus [12]): 1.26 mg/kg
Catalepsy (Rattus norvegicus [13]): 47.5%

Further lines, the compound ahead of its results:

SMILES: O=C(c1cccc(CN2CCN(C3COc4ccccc4O3)CC2)c1)N1CCCCC1 (stereo not given)
Ki [1]: 0.34 nM
Ki [2]: 21 nM
inhibition in vivo at 1 mg/kg (Rattus norvegicus [3]): -2.6%
inhibition in vivo at 5 mg/kg (Rattus norvegicus [4]): -93.8%
inhibition in vivo at 20 mg/kg (Rattus norvegicus [5]): -68.2%
Catalepsy (Rattus norvegicus [6]): 29%

SMILES: CC(C)Oc1ccccc1N1CCN(Cc2cccc(C(=O)N3CCCC3)c2)CC1
Ki [1]: 3.6 nM
Ki [2]: 1.9 nM
inhibition in vivo at 1 mg/kg (Rattus norvegicus [3]): -44.8%
inhibition in vivo at 13.4 mg/kg (Rattus norvegicus [8]): -79.4%
inhibition in vivo at 7.5 mg/kg (Rattus norvegicus [9]): -98.3%
Catalepsy (Rattus norvegicus [10]): 0%
Catalepsy (Rattus norvegicus [11]): 0%

SMILES: O=C(c1cccc(CN2CCN(c3nsc4ccccc34)CC2)c1)N1CCCCC1
Ki [14]: 2.5 nM
Ki [15]: 2.7 nM
inhibition in vivo at 5 mg/kg (Rattus norvegicus [4]): -89.6%
Catalepsy (Rattus norvegicus [6]): 74%

SMILES: O=C(c1cccc(CN2CCNCC2)c1)N1CCCCC1
Ki [2]: > 1000 nM
inhibition in vivo at 15 mg/kg (Rattus norvegicus [16]): -30.2%

SMILES: CC(C)Oc1ccccc1N1CCN(Cc2cccc(C(=O)N3CCc4ccccc43)c2)CC1
Ki [1]: 3.4 nM
Ki [2]: 1.7 nM
inhibition in vivo at 1 mg/kg (Rattus norvegicus [3]): -1.6%
inhibition in vivo at 15 mg/kg (Rattus norvegicus [17]): -95.8%
inhibition in vivo at 10 mg/kg (Rattus norvegicus [18]): -1.4%

Source: ChEMBL document CHEMBL1131239, “Orally active benzamide antipsychotic agents with affinity for dopamine D2, serotonin 5-HT1A, and adrenergic alpha1 receptors” (J Med Chem, 1998)
